ChEMBL document CHEMBL1141897, “Pyrrolidinedione derivatives as antibacterial agents with a novel mode of action” (Bioorg Med Chem Lett, 2005)
Converted amounts (≈) assume the structure as drawn.

How the values were obtained:
Format in all cases: functional
Staphylococcus aureus [1] = assay: Minimum inhibitory concentration of the compound against Staphylococcus aureus 133 strain was determined
Method in brief: (§1)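 Whole-cell MIC panel of the Gram-positive S. aureus 133 and S. pneumoniae G9A, plus two E. coli strains: Neumann (wild type) and HN818 (efflux pump deletion strain).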

Staphylococcus aureus [2] = assay: Inhibitory concentration of the compound against Staphylococcus aureus was determined
Streptococcus pneumoniae = assay: Minimum inhibitory concentration against Streptococcus pneumoniae G9A strain was determined
Escherichia coli [3] = assay: Minimum inhibitory concentration of the compound againstEscherichia coli HN818 strain was determined; method in brief: as §1
Escherichia coli [4] = assay: Inhibitory concentration of the compound against Escherichia coli was determined
Escherichia coli [5] = assay: Minimum inhibitory concentration of the compound againstEscherichia coli Neumann strainwas determined; method in brief: as §1

Structure (SMILES)	MIC (Staphylococcus aureus [1]) [µg/mL]	IC50 (Staphylococcus aureus [2]) [nM]	MIC (Streptococcus pneumoniae) [µg/mL]	MIC (Escherichia coli [3]) [µg/mL]	IC50 (Escherichia coli [4]) [nM]	MIC (Escherichia coli [5]) [µg/mL]
C/C=C/C=C/C(=O)N[C@@H](CC(=O)N[C@H](C(=O)[C@@H]1C(=O)N(NC)C(=O)[C@H]1C)C(C)C)c1ccccc1	4 (≈ 8.29 µM)	105	16 (≈ 33.2 µM)	8 (≈ 16.6 µM)	14	> 64
CC(C)[C@H](NC(=O)C[C@H](NC(=O)/C=C/c1ccc(-c2ccccc2)cc1)c1ccccc1)C(=O)[C@@H]1C(=O)NC(=O)[C@H]1C	2 (≈ 3.54 µM)	540	16 (≈ 28.3 µM)	> 64	37	> 64
C/C=C/C=C/C(=O)N[C@@H](CC(=O)N[C@H](C(=O)[C@@H]1C(=O)N(C)C(=O)[C@H]1C)C(C)C)c1ccccc1	16 (≈ 34.2 µM)	211	> 64	16 (≈ 34.2 µM)	25	> 64
C/C=C/C=C/C(=O)N[C@@H](CC(=O)N[C@H](C(=O)[C@@H]1C(=O)N(OCC)C(=O)[C@H]1C)C(C)C)c1ccccc1	8 (≈ 16.1 µM)	123	32 (≈ 64.3 µM)	64 (≈ 129 µM)	100	> 64
C/C=C/C=C/C(=O)N[C@@H](CC(=O)N[C@H](C(=O)C1C(=O)NC(=O)CC1C)C(C)C)c1ccccc1 (stereo not given in full)	> 64	> 1000	> 64	> 64	> 300	> 64
C/C=C/C=C/C(=O)N[C@@H](CC(=O)N[C@H](C(=O)C1CC(C)C(=O)NC1=O)C(C)C)c1ccccc1 (stereo not given in full)	> 64	> 1000	> 64	> 64	295	> 64
C/C=C/C=C/C(=O)N[C@@H](CC(=O)N[C@H](C(=O)[C@@H]1C(=O)NC(=O)[C@H]1C)C(C)C)c1ccccc1	8 (≈ 17.6 µM)	96	32 (≈ 70.6 µM)	4 (≈ 8.82 µM)	6	32 (≈ 70.6 µM)
CC(C)[C@H](NC(=O)C[C@H](NC(=O)/C=C/c1ccccc1)c1ccccc1)C(=O)[C@@H]1C(=O)NC(=O)[C@H]1C	8 (≈ 16.3 µM)	75	32 (≈ 65.4 µM)	2 (≈ 4.09 µM)	9	32 (≈ 65.4 µM)
C/C=C/C=C/C(=O)N[C@@H](CC(=O)N[C@H](C(=O)[C@@H]1C(=O)N(CCOC)C(=O)[C@H]1C)C(C)C)c1ccccc1	64 (≈ 125 µM)	1300	64 (≈ 125 µM)	> 64	150	> 64
C/C=C/C=C/C(=O)N[C@@H](CC(=O)N[C@H](C(=O)[C@@H]1C(=O)N(N(C)C)C(=O)[C@H]1C)C(C)C)c1ccccc1	4 (≈ 8.05 µM)	238	16 (≈ 32.2 µM)	4 (≈ 8.05 µM)	33	> 64
C/C=C/C=C/C=C/C(=O)N[C@@H](CC(=O)N[C@H](C(=O)[C@@H]1C(=O)NC(=O)[C@H]1C)C(C)C)c1ccccc1	8 (≈ 16.7 µM)	305	8 (≈ 16.7 µM)	32 (≈ 66.7 µM)	13	> 64
C/C=C/C=C/C(=O)N[C@@H](CC(=O)N[C@H](C(=O)[C@@H]1C(=O)N(C)C(=O)[C@H]1CC)C(C)C)c1ccccc1	> 64	> 1000	> 64	> 64	> 200	> 64
C/C=C/C=C/C(=O)N[C@@H](CC(=O)N[C@H](C(=O)[C@@H]1C(=O)N(C2CC2)C(=O)[C@H]1C)C(C)C)c1ccccc1	> 64	2560	> 64	> 64	60	> 64
C/C=C/C=C/C(=O)N[C@@H](CC(=O)N[C@H](C(=O)C1CCC(=O)NC1=O)C(C)C)c1ccccc1 (stereo not given in full)	> 64	> 1000	> 64	> 64	> 300	> 64
CC(C)[C@H](NC(=O)C[C@H](NC(=O)/C=C/c1c[nH]cn1)c1ccccc1)C(=O)[C@@H]1C(=O)NC(=O)[C@H]1C	> 64	151	> 64	64 (≈ 133 µM)	6	> 64
CC(C)[C@H](NC(=O)C[C@H](NC(=O)/C=C/c1ccc(Cl)c(Cl)c1)c1ccccc1)C(=O)[C@@H]1C(=O)NC(=O)[C@H]1C	2 (≈ 3.58 µM)	288	32 (≈ 57.3 µM)	1 (≈ 1.79 µM)	7	8 (≈ 14.3 µM)
C/C=C/C=C/C(=O)N[C@@H](CC(=O)N[C@H](C(=O)[C@@H]1C(=O)NC(=O)C1(C)C)C(C)C)c1ccccc1	> 64	900	> 64	> 64	54	> 64
COc1cccc(/C=C/C(=O)N[C@@H](CC(=O)N[C@H](C(=O)[C@@H]2C(=O)NC(=O)[C@H]2C)C(C)C)c2ccccc2)c1	4 (≈ 7.7 µM)	43	16 (≈ 30.8 µM)	2 (≈ 3.85 µM)	4	32 (≈ 61.6 µM)
C/C=C/C=C/C(=O)N[C@@H](CC(=O)N[C@H](C(=O)[C@H]1CC(=O)N(C)C1=O)C(C)C)c1ccccc1	> 64	> 1000	> 64	> 64	> 200	> 64
CC(C)[C@H](NC(=O)C[C@H](NC(=O)/C=C/C(=O)O)c1ccccc1)C(=O)[C@@H]1C(=O)NC(=O)[C@H]1C	> 64	317	> 64	> 64	2	> 64
